According to ChEMBL document CHEMBL1137220, “2-(2-(dimethylaminomethyl)phenoxy)-5-iodophenylamine: an improved serotonin transporter imaging agent” (J Med Chem, 2004):

How the values were obtained:
[1] = target: Sodium-dependent dopamine transporter (Homo sapiens, UniProt Q01959); test: Binding affinity for dopamine transporter expressed in […] cells; type: cell-based
Summary of the method: (§1)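 Membranes from confluent pig kidney LLC-PK₁ cells stably expressing the respective transporter, homogenized and pelleted, 30–40 μg protein. Incubated with 0.4 nM [¹²⁵I]IPT or [¹²⁵I]IDAM and 8–10 competitor concentrations (10⁻¹⁰ to 10⁻⁵ M) in 50 mM Tris-HCl pH 7.4, 120 mM NaCl, 0.1% BSA, 1 h at room temperature. Nonspecific binding was defined with 10 μM CFT for IPT and 1 μM IDAM for IDAM. Filtration, gamma counting, nonlinear regression for Ki.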

[2] = target: Sodium-dependent serotonin transporter (Homo sapiens, UniProt P31645); test: Binding affinity for serotonin transporter expressed in […] cells; type: cell-based; summary of the method: as §1
Sequence of Sodium-dependent serotonin transporter (P31645 whole entry): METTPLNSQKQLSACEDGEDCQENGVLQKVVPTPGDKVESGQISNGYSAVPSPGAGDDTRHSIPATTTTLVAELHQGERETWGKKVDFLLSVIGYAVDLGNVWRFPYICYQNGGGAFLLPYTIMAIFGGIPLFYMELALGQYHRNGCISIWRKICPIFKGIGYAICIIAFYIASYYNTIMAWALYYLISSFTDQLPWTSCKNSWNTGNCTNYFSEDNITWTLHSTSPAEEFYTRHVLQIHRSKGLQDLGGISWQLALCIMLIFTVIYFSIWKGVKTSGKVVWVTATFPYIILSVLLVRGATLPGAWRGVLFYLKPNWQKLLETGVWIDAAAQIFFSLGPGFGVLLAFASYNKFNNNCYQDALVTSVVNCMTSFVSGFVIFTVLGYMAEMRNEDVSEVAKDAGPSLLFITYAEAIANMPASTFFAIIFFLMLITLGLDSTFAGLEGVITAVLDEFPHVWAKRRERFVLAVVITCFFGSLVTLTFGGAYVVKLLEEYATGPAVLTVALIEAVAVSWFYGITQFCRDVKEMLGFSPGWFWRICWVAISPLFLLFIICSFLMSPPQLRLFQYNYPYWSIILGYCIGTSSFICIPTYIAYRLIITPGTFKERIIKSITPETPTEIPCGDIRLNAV

Sequence of Sodium-dependent dopamine transporter (Q01959 whole entry): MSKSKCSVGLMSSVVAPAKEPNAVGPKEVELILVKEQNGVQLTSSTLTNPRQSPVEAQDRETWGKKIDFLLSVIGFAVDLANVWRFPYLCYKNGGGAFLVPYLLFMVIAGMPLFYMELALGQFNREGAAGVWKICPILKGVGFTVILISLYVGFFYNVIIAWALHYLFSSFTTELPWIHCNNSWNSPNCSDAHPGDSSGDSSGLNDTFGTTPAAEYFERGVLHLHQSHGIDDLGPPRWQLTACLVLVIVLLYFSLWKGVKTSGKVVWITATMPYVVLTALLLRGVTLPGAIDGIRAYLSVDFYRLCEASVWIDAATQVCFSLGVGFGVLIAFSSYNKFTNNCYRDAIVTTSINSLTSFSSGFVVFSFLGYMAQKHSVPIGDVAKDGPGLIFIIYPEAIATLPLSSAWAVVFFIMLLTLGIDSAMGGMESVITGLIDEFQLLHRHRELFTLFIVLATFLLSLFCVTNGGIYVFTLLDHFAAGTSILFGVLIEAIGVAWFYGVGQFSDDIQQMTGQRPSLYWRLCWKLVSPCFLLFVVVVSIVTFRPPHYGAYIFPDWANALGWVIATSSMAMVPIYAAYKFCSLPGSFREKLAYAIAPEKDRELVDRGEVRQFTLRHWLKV

Work on CN(C)Cc1ccccc1Sc1ccc(I)cc1CO yielded a Ki [1] of over 1000 nM and a Ki [2] of 0.09 nM.

CN(C)Cc1ccccc1Oc1ccc(I)cc1CO gave a Ki [1] of over 1000 nM and a Ki [2] of 0.12 nM.

CN(C)Cc1ccccc1Cc1ccc(I)cc1N showed a Ki [1] of over 1000 nM and a Ki [2] of 48.6 nM.

CN(C)Cc1ccccc1Sc1ccc(I)cc1N was tested, and the Ki [1] was 840 nM and the Ki [2] was 0.01 nM.

Compound CN(C)Cc1ccccc1Sc1ccc(C#N)cc1N [DASB] has a Ki [1] of over 1000 nM.

CNCCC(Oc1ccccc1OC)c1ccccc1 (stereo not given) [NISOXETINE] gave a Ki [2] of […].
